Data as given in ChEMBL document CHEMBL3526046, “The role of aldehyde oxidase and xanthine oxidase in the biotransformation of a novel negative allosteric modulator of metabotropic glutamate receptor subtype 5” (Drug Metab Dispos, 2012).

Tests used:
Plasma [1] = assay: Retention time in Sprague-Dawley rat plasma treated with 56.6 mg/kg, ip VU0409106 single dose; format: ADME, organism-based; set-up: dose 56.6 mg/kg, route intraperitoneal; settings: in vivo
Summary of the method: (§1)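 Male Sprague-Dawley rats given a single intraperitoneal dose of 56.6 mg/kg. Plasma extracted with 2 volumes acetonitrile and centrifuged; metabolites profiled by LC-MS/MS.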

[2] = Drug level in Sprague-Dawley rat hepatic S9 fraction treated with 25 uM VU0409106 by LC-UV-MS analysis; format: ADME, tissue-based, Liver
Summary of the method: (§2)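 Hepatic S9 (5 mg/ml) in 0.1 M potassium phosphate pH 7.4 with 3 mM MgCl2 and 25 µM substrate, 37°C, 1 h under ambient oxygen; NADPH (2 mM) added in select runs. Reactions started by adding substrate. Protein precipitated with 2 volumes MeCN and the supernatant dried under nitrogen, reconstituted in 85:15 10 mM ammonium formate (pH 4.1)-MeCN, then analysed by LC-MS.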

[3] = Drug level in cynomolgus monkey hepatic S9 fraction treated with 25 uM VU0409106 by LC-UV-MS analysis; format: ADME, tissue-based, Macaca fascicularis, Liver; summary of the method: as §2
[4] = Drug level in human hepatic S9 fraction treated with 25 uM VU0409106 by LC-UV-MS analysis; format: ADME, tissue-based, Liver; summary of the method: as §2
Hepatocyte [5] = assay: Drug level in Sprague-Dawley rat cryopreserved hepatocytes treated with 25 uM VU0409106 by LC-UV-MS analysis; format: ADME, cell-based
[6] = Drug level in Sprague-Dawley rat hepatic S9 fraction treated with 25 uM VU0409106 by LC-MS/MS analysis in presence of 100 uM allopurinol xanthine oxidase inhibitor; format: ADME, tissue-based, Liver; summary of the method: as §2
[7] = Drug level in Sprague-Dawley rat hepatic S9 fraction treated with 3-fluoro-N-(4-methylthiazol-2-yl)-5-(6-oxo-1,6-dihydropyrimidin-5-yloxy)benzamide by LC-MS/MS analysis in presence of 100 uM allopurinol xanthine oxidase inhibitor; format: ADME, tissue-based, Liver
Plasma [8] = assay: Drug level in Sprague-Dawley rat plasma treated with 56.6 mg/kg, ip VU0409106 single dose by LC-MS/MS analysis; format: ADME, organism-based; set-up: dose 56.6 mg/kg, route intraperitoneal; settings: in vivo; summary of the method: as §1
[9] = Drug level in cynomolgus monkey cryopreserved hepatocytes treated with 25 uM VU0409106 by LC-MS/MS analysis; format: ADME, cell-based, Macaca fascicularis, Hepatocyte
Summary of the method: (§3)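 Pooled cryopreserved hepatocytes (2 × 10^6 cells/ml) in Krebs-Henseleit buffer, 25 µM substrate, 37°C for 4 h. Rat donors were 14 males, cynomolgus 4 males, human 20 mixed gender. Cells precipitated with 2 volumes MeCN, centrifuged at 4°C; supernatant dried under nitrogen, reconstituted in 15% aqueous MeCN for LC-MS.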

Hepatocyte [10] = assay: Drug level in human cryopreserved hepatocytes treated with 25 uM VU0409106 by LC-MS/MS analysis; format: ADME, cell-based; summary of the method: as §3
Hepatocyte [11] = assay: Drug level in Sprague-Dawley rat cryopreserved hepatocytes treated with 25 uM VU0409106 by LC-MS/MS analysis in presence of 1-ABT pan-450 inactivator; format: ADME, cell-based
Hepatocyte [12] = assay: Drug level in human cryopreserved hepatocytes treated with 25 uM VU0409106 by LC-MS/MS analysis in presence of 1-ABT pan-450 inactivator; format: ADME, cell-based; summary of the method: as §3

| Structure (SMILES) | Retention_time (Plasma [1]) [min] | Drug metabolism [2] | Drug metabolism [3] | Drug metabolism [4] | Drug metabolism (Hepatocyte [5]) | Drug metabolism [6] | Drug metabolism [7] | Drug metabolism (Plasma [8]) | Drug metabolism [9] | Drug metabolism (Hepatocyte [10]) | Drug metabolism (Hepatocyte [11]) | Drug metabolism (Hepatocyte [12]) |
| --- | --- | --- | --- | --- | --- | --- | --- | --- | --- | --- | --- | --- |
| Cc1csc(NC(=O)c2cc(F)cc(Oc3c[nH]c(=O)[nH]c3=O)c2)n1 | 12.3 | metabolite_detected | metabolite_detected | metabolite_detected | metabolite_detected | metabolite_not_detected | metabolite_not_detected | metabolite_detected |  |  |  |  |
| Cc1csc(NC(=O)c2cc(O)cc(Oc3c[nH]c(=O)[nH]c3=O)c2)n1 | 13.4 |  | metabolite_detected | metabolite_detected | metabolite_detected |  |  | metabolite_detected | metabolite_detected | metabolite_detected | metabolite_not_detected | metabolite_not_detected |
